Bioassay records deposited in PubChem BioAssay by Broad Institute.
T cruzi growth-1 = blocks T. cruzi growth in NIH3T3 culture; T. cruzi beta-gal in NIH3T3, GalScreen luminescence, 90 h; hit rate 5.9% among 77,000; inhibition, % at 8.34 µM; AID 624255;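 active means mean inhibition above about 93%, with at least 55% of replicates each passing it, limit read from the data, passing the limit was not always enough; inconclusive means only one of those two conditions holds; inactive means neither condition holds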
Pf Dd2 inh = inhibitors of Plasmodium falciparum Dd2 growth. P. falciparum Dd2 growth, SYBR Green, 72 h; active compounds read low. activity change, % at 10 µM. hit rate 2.3% among 94,000; in the data active means activity change below about -80%; inconclusive means no clear call, values can overlap the other calls
GASC1 inh = blocks human GASC-1 (KDM4C) demethylase activity; Q9H3R0; GST-KDM4C 2-372, H3K9me3 peptide, LANCE TR-FRET; inhibition, % at 12.5 µM; hit rate 0.15% among 96,000; AID 720574;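 active means mean replicate inhibition above about 25%, with at least 55% of replicates also reaching it, limit read from the data, passing the limit was not always enough; inconclusive means only one of those two conditions met; inactive means neither condition met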
Target sequence (Q9H3R0 2-372 limits assumed): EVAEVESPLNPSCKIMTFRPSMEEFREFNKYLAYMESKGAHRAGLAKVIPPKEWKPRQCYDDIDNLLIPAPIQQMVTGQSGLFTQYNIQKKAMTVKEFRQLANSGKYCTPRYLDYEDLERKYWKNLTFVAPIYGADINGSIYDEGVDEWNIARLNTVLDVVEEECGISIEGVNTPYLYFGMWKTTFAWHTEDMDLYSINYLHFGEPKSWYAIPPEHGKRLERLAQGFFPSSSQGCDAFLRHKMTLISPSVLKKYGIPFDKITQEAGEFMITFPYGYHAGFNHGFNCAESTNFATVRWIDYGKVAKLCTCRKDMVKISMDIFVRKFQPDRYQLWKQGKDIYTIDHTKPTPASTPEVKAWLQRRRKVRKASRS
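System – N-terminal GST-fused human GASC-1 (KDM4C) fragment, residues 2-372 · Input – enzyme final amount 10 nM · Technique – LANCE TR-FRET, Eu antibody, ULight-streptavidin, EDTA, ex 340 nm, em 618/671 nm · Medium – HEPES buffer, pH 7.5, plus ascorbate · Incubation – enzyme reaction 30 min, then detection 60 min, both room temperature · Reagent – H3K9me3 peptide with Fe(II)/2OG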
IDH1 mut inh = IDH1 R132H (human) inhibition | AID 624101 | IDH1 R132H reductase, diaphorase/resazurin fluorescence, 60 min | O75874 | inhibition, % at 10 µM | hit rate 0.18% among 70,000; in the data active means inhibition above about 34%; inconclusive means no clear call, values can overlap the other calls; inactive means below about 11%;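 further: 0% = DMSO and 100% = no enzyme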
T cruzi growth-2 = blocks T. cruzi growth in NIH3T3 host cells. shares compounds with T cruzi growth-1. T. cruzi beta-gal in NIH3T3, GalScreen luminescence, 90 h. AID 651739. hit rate 72% among 5,600. inhibition, % at 8.35 µM;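 active means mean replicate inhibition above about 95% and at least 55% of replicates individually reaching it, limit read from the data; inconclusive means only one of the two criteria is met; inactive means neither criterion is met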
T cruzi growth-3 = Trypanosoma cruzi proliferation inhibition; inhibition, % at 2.09 µM; hit rate 21% among 5,600; T. cruzi beta-gal in NIH3T3, GalScreen luminescence, 90 h; shares compounds with T cruzi growth-1;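 active means mean inhibition above about 95%, with at least 55% of replicates also reaching it, limit read from the data; inconclusive means meets just one of the two conditions; inactive means meets neither condition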;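 further: plate controls were neutral control median for no effect and positive control median for full effect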
NIH3T3 tox = cytotoxicity in mouse NIH/3T3 fibroblasts; NIH/3T3 viability, CellTiter-Glo ATP luminescence, 90 h; shares compounds with T cruzi growth-1; hit rate 14% among 5,600; cytotoxicity (signal decrease), % at 8.35 µM;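 active means mean signal decrease across replicates above about 35% based on untreated-well scatter, with enough replicates individually passing, limit read from the data; inconclusive means no rule stated though some were filed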;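 further: 0% = median of neutral control wells and 100% = median of positive control wells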
NIH3T3 tox 2 = kills mouse NIH/3T3 fibroblasts | shares compounds with T cruzi growth-1 | NIH/3T3 viability, CellTiter-Glo ATP luminescence, 90 h | inhibition, % at 24.9 µM | hit rate 56% among 5,600 | AID 651744;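 active means mean loss of cell viability signal at or above a set limit, and enough replicates individually reaching it; inconclusive means meets only the mean limit or only the replicate share; inactive means meets neither condition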;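 further: 0% = median of neutral control wells and 100% = median of positive control wells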
Numbers without * were called inactive. Compounds with a hit are over-represented: about 5.9% of the library has one in this group of screens.

CCCN(C)C[C@@H]1Oc2cc(C#Cc3cccc(F)c3)ccc2S(=O)(=O)N([C@H](C)CO)C[C@@H]1C was read as T cruzi growth-1 108*, GASC1 inh 0, IDH1 mut inh 0, T cruzi growth-2 107*, T cruzi growth-3 55, NIH3T3 tox 15 and NIH3T3 tox 2 106*.
`COc1c(O)ccc(C(c2cn(C)c3ccccc23)c2cn(C)c3ccccc23)c1[N+](=O)[O-]` gave IDH1 mut inh 0.
Screening CCC(=O)N1CC[C@H]2[C@@H]1c1cc(-c3ccccc3)ccc1N(C)[C@H]2CO returned T cruzi growth-1 45, Pf Dd2 inh 0 and GASC1 inh 2.
For Cc1cccc(-c2ccc([C@H]3[C@H](CO)N4CCCCN(Cc5ccncc5)C[C@@H]34)cc2)c1 the results were T cruzi growth-1 inconclusive, Pf Dd2 inh -19, GASC1 inh 3, T cruzi growth-2 101*, T cruzi growth-3 47, NIH3T3 tox 23 and NIH3T3 tox 2 105*.
O=C(C[C@H]1CC[C@@H]2[C@H](COC[C@@H](O)CN2C(=O)Nc2ccc(Cl)c(Cl)c2)O1)NCc1ccc(Cl)cc1 was read as T cruzi growth-1 102*, Pf Dd2 inh 5, GASC1 inh 0, T cruzi growth-2 100*, T cruzi growth-3 -12, NIH3T3 tox 38* and NIH3T3 tox 2 56*.
C[C@@H]1CN([C@H](C)CO)C(=O)c2cc(NC(=O)C3CCCCC3)ccc2O[C@@H](C)CCCCO[C@H]1CN(C)S(=O)(=O)c1ccc(Cl)cc1 was read as T cruzi growth-1 102*, Pf Dd2 inh -83*, GASC1 inh 1, T cruzi growth-2 106*, T cruzi growth-3 62, NIH3T3 tox 17 and NIH3T3 tox 2 70*.
For O=C(C1CCCO1)N1N=C(c2c(-c3ccccc3)c3cc(Cl)ccc3[nH]c2=O)CC1c1ccco1 (stereo not given) the results were IDH1 mut inh 5.
C[C@H](CO)N1C[C@H](C)[C@H](CN(C)C(=O)Nc2ccc3c(c2)OCO3)Oc2cc(C#Cc3ccccc3)ccc2S1(=O)=O was read as T cruzi growth-1 131*, Pf Dd2 inh -79, GASC1 inh 0, IDH1 mut inh 0, T cruzi growth-2 108*, T cruzi growth-3 94, NIH3T3 tox -18 and NIH3T3 tox 2 19.
Screening C[C@@H]1CCCCO[C@@H](CN(C)Cc2ccc(Cl)c(Cl)c2)[C@@H](C)CN([C@@H](C)CO)C(=O)c2cc(NC(=O)Nc3ccc(F)cc3)ccc2O1 returned T cruzi growth-1 109*, Pf Dd2 inh -52, GASC1 inh 0, T cruzi growth-2 inconclusive, T cruzi growth-3 109*, NIH3T3 tox 4 and NIH3T3 tox 2 27.
`C[C@@H]1CCCCO[C@@H](CN(C)Cc2ccc(Cl)c(Cl)c2)[C@@H](C)CN([C@@H](C)CO)C(=O)c2cc(NC(=O)Nc3ccccc3)ccc2O1` gave T cruzi growth-1 73, Pf Dd2 inh -39 and GASC1 inh 0.
Screening N#Cc1cccc(-c2ccc3c(c2)[C@@H]2[C@@H](CCN2S(=O)(=O)c2ccccc2F)[C@H](CO)N3)c1 returned T cruzi growth-1 108*, Pf Dd2 inh 23, GASC1 inh -3, T cruzi growth-2 106*, T cruzi growth-3 87, NIH3T3 tox 46* and NIH3T3 tox 2 92*.
Screening COc1cccc(NC(=O)N(C)C[C@@H]2Oc3cc(C#Cc4ccc(F)cc4)ccc3S(=O)(=O)N([C@H](C)CO)C[C@@H]2C)c1 returned T cruzi growth-1 117*, Pf Dd2 inh -90*, GASC1 inh 6, IDH1 mut inh 2, T cruzi growth-2 99*, T cruzi growth-3 111*, NIH3T3 tox 50* and NIH3T3 tox 2 38*.
Screening COc1ccccc1C(CCNCc1ccccc1)c1ccco1 (stereo not given) returned IDH1 mut inh 0.
Screening CC(C)CC#Cc1cnc2c(c1)C(=O)N([C@@H](C)CO)C[C@@H](C)[C@H](CN(C)Cc1cccc(F)c1)O2 returned T cruzi growth-1 103*, Pf Dd2 inh -58, GASC1 inh -2, IDH1 mut inh -1, T cruzi growth-2 104*, T cruzi growth-3 83, NIH3T3 tox 27 and NIH3T3 tox 2 107*.
Screening C[C@H]1CN([C@@H](C)CO)S(=O)(=O)c2ccc(/C=C/c3ccccc3)cc2O[C@@H]1CN(C)C returned T cruzi growth-1 95, Pf Dd2 inh -31, GASC1 inh -3 and IDH1 mut inh -3.
